Results on 2 compounds are retold here after paper PMC5720529 (Kidney International Reports, 2016).

Where two headings read alike, the source gives them in different places.

Data set [1] is described as follows: Whole-blood incubations with etelcalcetide and SAPC. It counts as in vitro ADME. To be noted: human whole blood; for sum total of monitored products as % of total M11: etelcalcetide 5 μM. The gist of the method:
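Pooled human whole blood (healthy volunteers, n = 3) was incubated in duplicate with [14C]etelcalcetide, unlabelled etelcalcetide or SAPC for up to 6 h at 37 °C, then centrifuged; plasma was acidified with 1% formic acid. TCEP reduction gave total M11; M13 was estimated from the M10 standard curve. Model 1 was fitted by maximum likelihood to duplicate means.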

Data set [2] is classed as in vitro ADME. The following applies: condition 3, bovine whole blood, with 3-hour preincubation at 37 °C. Summed up: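 Bovine whole blood (0.5 L) spiked with [14C]etelcalcetide was preincubated 3 h at 37 °C before closed-loop dialysis (QB 50 ml/min, QD 250 ml/min, countercurrent, 5 L dialysate). Heparin (100 U) was added hourly. Reservoirs A and B were sampled for radioactivity and etelcalcetide, followed by a Solvable washout of the dialyzer.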

A short description of data set [3]: Kinetic model 2 fitted simultaneously to hemodialysis conditions 2 and 3. Format: in vitro ADME, bovine. Summed up:
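Kinetic model 2, an extension of the whole-blood model, was fitted simultaneously to etelcalcetide amounts in reservoirs A and B from all three hemodialysis conditions, using one rate-constant set. Each point was the mean of triplicate samples. Conjugation/deconjugation constants (kc, kdc, kb, kdb) were fixed from model 1; kAB and kBA are forward and reverse dialysis-clearance constants between reservoirs.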

The conditions of data set [4]: cited from earlier work.
The nature of data set [5]: In vitro hemodialysis, condition 1: buffered aqueous solution. Format: in vitro ADME. The gist of the method:
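Closed-loop in vitro hemodialysis on an Optiflux dialyzer at ambient temperature (~22 °C). Reservoir A held 0.5 L dialysate and no blood; 5 L dialysate was pumped countercurrent from reservoir B. [14C]etelcalcetide plus urea, creatinine and vitamin B12 controls went into reservoir A, with pumps started at once. Both reservoirs were sampled over 2 h for radioactivity and etelcalcetide (acidified, 1% formic acid), then a 20-min Solvable washout.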

The conditions of data set [6]: human blood; cited from earlier work.
For data set [7] the following is noted: CKD patients on hemodialysis; cited from earlier work.
A short description of data set [8]: Non-covalent plasma protein binding in bovine blood. Format: in vitro ADME. The following applies: data not shown.
Data set [9] is classed as in vitro ADME, bovine. Summed up:
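Same closed-loop dialyzer setup, with reservoir A holding 0.5 L bovine whole blood warmed to 37 °C. Hemodialysis began immediately after [14C]etelcalcetide and urea, creatinine and vitamin B12 controls were spiked in. Sodium heparin (100 U) was added every 30 min. Both reservoirs were sampled over 2 h for radioactivity and etelcalcetide (formic-acid acidified). Dialyzer-bound material was recovered by 20-min Solvable circulation at 50 ml/min.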

For data set [10] the following is noted: close to the hematocrit value; cited from earlier work.

As for `CC(=O)N[C@H](CSSC[C@H](N)C(=O)O)C(=O)N[C@H](C)C(=O)N[C@H](CCCNC(=N)N)C(=O)N[C@H](CCCNC(=N)N)C(=O)N[C@H](CCCNC(=N)N)C(=O)N[C@H](C)C(=O)N[C@H](CCCNC(=N)N)C(N)=O` [etelcalcetide, Etelcalcetide], the “[14C]etelcalcetide biotransformation at 25 °C compared with 37 °C” value in data set [1] ([14C]etelcalcetide 10 μM, up to 6 hours, LC-14C-HRMS) is “slower”. Also, the “sum total of monitored products as % of total M11” value in data set [1] (37 °C, at 1 hour) is reported as “Approximately 90%”; in [1] (37 °C, at 6 hours) it was 77%. Besides, the “kdc, rate constant of disulfide exchange SAPC to etelcalcetide (deconjugation)” value in [1] (model 1 fit (ADAPT 5), 37 °C, mean of duplicate samples) was 0.00038 min^–1. Besides, the “proportion of the dose eliminated in 2 hours” value in data set [2] is recorded as 24%. For the same compound, the “hemodialysis clearance as % of blood flow rate” value in data set [3] (conditions 2 and 3, presence of bovine blood) is approximately 70%. The hemodialysis clearance in [3] (conditions 2 and 3, presence of bovine blood, from kAB, QB 50 ml/min) came to 36 mL/min; in data set [5] (condition 1, absence of blood, from kAB, QB 50 ml/min, QD 250 ml/min) it was 59 mL/min. In data set [3] (in vitro hemodialysis, bovine blood vs dialysate), the “elimination rate constant in blood as % of that in the absence of blood” value is 60%. Also, the “kBA, reverse rate constant of hemodialysis clearance, reservoir B to A” value in data set [3] (model 2 fit, conditions 2 and 3, bovine blood, mean of triplicate samples) is 0.0364 min^–1; in data set [5] (model 2 fit, condition 1, absence of blood, mean of triplicate samples) it was 0.00932 min^–1. Also, the permeability result in data set [4] was “very low”. Moreover, the “hemodialysis clearance rate relative to biotransformation (conversion to SAPC)” value in [5] (comparison of dialytic rate constant with kc) is recorded as more than 16 fold. In addition, in data set [6], the “Non-covalent binding to plasma proteins” value is listed as approximately 50%. Besides, in data set [7], the plasma half-life was more than 170 h. In data set [8], the “bound non-covalently to plasma proteins” value was found to be 40%. In addition, the “14C recovered during the washout period (% of the spiked dose)” value in [9] (condition 2, Solvable washout after 2-hour hemodialysis) is 0.2 % of the spiked dose. The “intact etelcalcetide dialyzed in the first 15 minutes” value in [9] (condition 2, bovine whole blood, no preincubation, 2.1 μM, LC-MS/MS) is 57%. The blood-to-plasma ratio in data set [10] is approximately 0.5.

As to vitamin B12 [reference compound], the “dose remaining in bovine blood” value in [9] (condition 2, at 15 minutes, LC-MS/MS) is listed as 44%; in data set [9] (condition 2, at 120 minutes, LC-MS/MS) it was 8%.
